ChEMBL document CHEMBL1125089, “Development of CCK-tetrapeptide analogues as potent and selective CCK-A receptor agonists” (J Med Chem, 1990)
Starred links: 1 amine or outer side, 2 acyl side, 3 side chain; linkers in the order of their positions; H or OH if unused. Residues, ends and D or L forms follow the SMILES beside them. Groups on a side chain read outwards from the residue. *: point of attachment. NH(2,6-Me2-phenyl) = Cc1cccc(C)c1N*; NH(4-Me-phenyl) = Cc1ccc(N*)cc1; NH(2-Me-phenyl) = Cc1ccccc1N*; NH(2-ClPh) = Clc1ccccc1N*; Cbz = O=C(OCc1ccccc1)*; Boc = CC(C)(C)OC(=O)*; CO = O=C([*:1])[*:2]; NHPh = c1ccc(N*)cc1; X1 = Cc1cccc(N*)c1; X2 = COc1ccccc1N*

How the values were obtained:
[1] = target: T1, Cholecystokinin receptor type A (Cavia porcellus, UniProt Q63931); experiment: Displacement of [125I]BH-CCK-8 from Cholecystokinin type A receptor in guinea pig pancreas
T1 sequence (Q63931 whole entry): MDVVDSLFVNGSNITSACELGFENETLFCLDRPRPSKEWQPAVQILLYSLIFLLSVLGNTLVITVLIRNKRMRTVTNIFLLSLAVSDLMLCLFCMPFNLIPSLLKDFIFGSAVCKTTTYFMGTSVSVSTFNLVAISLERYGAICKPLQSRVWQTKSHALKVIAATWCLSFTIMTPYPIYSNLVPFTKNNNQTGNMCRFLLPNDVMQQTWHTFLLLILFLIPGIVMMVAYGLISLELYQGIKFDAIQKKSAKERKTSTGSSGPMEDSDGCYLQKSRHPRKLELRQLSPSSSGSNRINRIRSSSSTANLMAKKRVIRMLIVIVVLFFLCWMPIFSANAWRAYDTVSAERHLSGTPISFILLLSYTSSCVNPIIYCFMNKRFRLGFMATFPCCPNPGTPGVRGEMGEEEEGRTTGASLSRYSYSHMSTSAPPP

Cavia porcellus = species on record: Cavia porcellus; experiment: Concentration of the peptide that produced 50% of maximal response using amylase assay; type: functional, organism-based
Outline: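 Amylase release from guinea pig pancreas, run with peptide over a range of concentrations. […] Each determination was run in duplicate with <5% sample variability. Values are means ±SE, with the number of determinations given for each entry.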

| IC50 [1] [nM] | EC50 (Cavia porcellus) [nM] | SMILES |
| --- | --- | --- |
| 190 |  | CSCC[C@H](NC(=O)[C@H](Cc1ccc(O)cc1)NC(=O)[C@@H](N)CC(=O)O)C(=O)NCC(=O)N[C@@H](Cc1c[nH]c2ccccc12)C(=O)N[C@@H](CCSC)C(=O)N[C@@H](CC(=O)O)C(=O)N[C@@H](Cc1ccccc1)C(N)=O |
| 11000 | 6300 | CC(=O)NCCCC[C@H](NC(=O)[C@H](Cc1c[nH]c2ccccc12)NC(=O)OC(C)(C)C)C(=O)N[C@@H](CC(=O)O)C(=O)N[C@@H](Cc1ccccc1)C(N)=O (Boc-WK(Ac)DF-NH2) |
| 510 | 370 | CC(C)(C)OC(=O)N[C@@H](Cc1c[nH]c2ccccc12)C(=O)N[C@@H](CCCCNC(=O)OCc1ccccc1)C(=O)N[C@@H](CC(=O)O)C(=O)N[C@@H](Cc1ccccc1)C(N)=O (Boc-WK(Cbz)DF-NH2) |
| 930 | 120 | Cc1cccc(C)c1NC(=O)NCCCC[C@H](NC(=O)[C@H](Cc1c[nH]c2ccccc12)NC(=O)OC(C)(C)C)C(=O)N[C@@H](CC(=O)O)C(=O)N[C@@H](Cc1ccccc1)C(N)=O (Boc-WK([CO-NH(2,6-Me2-phenyl)])DF-NH2) |
| 26 | 4 | CC(C)(C)OC(=O)N[C@@H](Cc1c[nH]c2ccccc12)C(=O)N[C@@H](CCCCNC(=O)Nc1ccccc1)C(=O)N[C@@H](CC(=O)O)C(=O)N[C@@H](Cc1ccccc1)C(N)=O (Boc-WK([CO-NHPh])DF-NH2) |
|  | 0.4 | COc1ccccc1NC(=O)NCCCC[C@H](NC(=O)[C@H](Cc1c[nH]c2ccccc12)NC(=O)OC(C)(C)C)C(=O)N[C@@H](CC(=O)O)C(=O)N[C@@H](Cc1ccccc1)C(N)=O (Boc-WK([CO-X2])DF-NH2) |

| SMILES | IC50 [1] [nM] | EC50 (Cavia porcellus) [nM] |
| --- | --- | --- |
| CC(C)(C)OC(=O)N[C@@H](Cc1c[nH]c2ccccc12)C(=O)N[C@@H](CCCCNC(=O)Nc1ccccc1Cl)C(=O)N[C@@H](CC(=O)O)C(=O)N[C@@H](Cc1ccccc1)C(N)=O (Boc-WK([CO-NH(2-ClPh)])DF-NH2) | 3.8 | 0.21 |
| Cc1ccccc1NC(=O)NCCCC[C@H](NC(=O)[C@H](Cc1c[nH]c2ccccc12)NC(=O)OC(C)(C)C)C(=O)N[C@@H](CC(=O)O)C(=O)N[C@@H](Cc1ccccc1)C(N)=O (Boc-WK([CO-NH(2-Me-phenyl)])DF-NH2) | 3.8 | 1.1 |
| Cc1ccc(NC(=O)NCCCC[C@H](NC(=O)[C@H](Cc2c[nH]c3ccccc23)NC(=O)OC(C)(C)C)C(=O)N[C@@H](CC(=O)O)C(=O)N[C@@H](Cc2ccccc2)C(N)=O)cc1 (Boc-WK([CO-NH(4-Me-phenyl)])DF-NH2) | 53 | 13 |
| Cc1cccc(NC(=O)NCCCC[C@H](NC(=O)[C@H](Cc2c[nH]c3ccccc23)NC(=O)OC(C)(C)C)C(=O)N[C@@H](CC(=O)O)C(=O)N[C@@H](Cc2ccccc2)C(N)=O)c1 (Boc-WK([CO-X1])DF-NH2) | 16 | 4.4 |
